Data reported in ChEMBL document CHEMBL1287756, “Design and synthesis of an androgen receptor pure antagonist (CH5137291) for the treatment of castration-resistant prostate cancer” (Bioorg Med Chem, 2010).
pIC50: −log10 of the molar value. Activity calls are given as the source filed them. The calls are words filed in the database; no cut-off is given here.

Assays:
[1] = target: T1, Androgen receptor (Homo sapiens) (UniProt P10275); conditions: HeLa
T1 sequence (whole entry): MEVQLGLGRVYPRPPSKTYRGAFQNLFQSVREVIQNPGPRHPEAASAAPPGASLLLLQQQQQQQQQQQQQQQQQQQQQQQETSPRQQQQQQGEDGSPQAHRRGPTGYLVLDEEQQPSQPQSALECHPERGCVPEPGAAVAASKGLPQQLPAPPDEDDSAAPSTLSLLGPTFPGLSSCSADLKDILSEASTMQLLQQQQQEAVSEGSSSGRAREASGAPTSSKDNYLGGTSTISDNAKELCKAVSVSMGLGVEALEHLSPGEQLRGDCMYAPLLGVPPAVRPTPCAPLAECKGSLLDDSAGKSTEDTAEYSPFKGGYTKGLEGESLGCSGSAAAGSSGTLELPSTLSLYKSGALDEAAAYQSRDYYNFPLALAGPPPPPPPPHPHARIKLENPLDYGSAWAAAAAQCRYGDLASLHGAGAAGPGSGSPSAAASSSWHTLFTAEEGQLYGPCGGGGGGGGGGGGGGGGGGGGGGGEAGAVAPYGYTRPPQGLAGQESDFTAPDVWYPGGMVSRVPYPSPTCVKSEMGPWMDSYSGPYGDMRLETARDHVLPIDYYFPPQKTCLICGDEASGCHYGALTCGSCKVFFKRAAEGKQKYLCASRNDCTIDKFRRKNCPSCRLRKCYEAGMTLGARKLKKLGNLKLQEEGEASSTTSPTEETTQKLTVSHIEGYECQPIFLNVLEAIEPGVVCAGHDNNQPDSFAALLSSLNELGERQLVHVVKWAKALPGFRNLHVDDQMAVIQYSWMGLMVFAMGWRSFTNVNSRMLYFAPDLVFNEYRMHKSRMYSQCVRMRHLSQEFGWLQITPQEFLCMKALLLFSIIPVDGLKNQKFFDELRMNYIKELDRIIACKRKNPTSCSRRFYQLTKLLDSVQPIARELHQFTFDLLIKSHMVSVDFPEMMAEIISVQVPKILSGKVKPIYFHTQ

[2] = Metabolic stability in human liver microsomes assessed as compound remaining after 15 mins by LC-MS/MS analysis; type: ADME, Microsome; conditions: read-out: Stability
Outline: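 Human liver microsomes in phosphate buffer (pH 7.4) with NADPH added. Percent of parent compound remaining measured after 15 min.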

Androgen receptor = target: T2, Androgen receptor (Homo sapiens, UniProt P10275); assay: Antagonist activity at human AR expressed in human HeLa cells co-transfected with MMTV-Luc-Hyg after 48 hrs by transient-luciferase reporter gene assay; type: functional, cell-based
T2 sequence (P10275 whole entry): T1 sequence (whole entry)

[3] = Membrane permeability by PAMPA assay; type: ADME; conditions: read-out: permeability
[4] = Metabolic stability in mouse liver microsomes assessed as compound remaining after 30 mins by LC-MS/MS analysis; type: ADME, Microsome; conditions: read-out: Stability
[5] = Metabolic stability in dog liver microsomes assessed as compound remaining after 30 mins by LC-MS/MS analysis; type: ADME, Canis lupus familiaris, Microsome; conditions: read-out: Stability
[6] = Metabolic stability in monkey liver microsomes assessed as compound remaining after 30 mins by LC-MS/MS analysis; type: ADME, Macaca mulatta, Microsome; conditions: rhesus monkey, read-out: Stability
[7] = Metabolic stability in human liver microsomes assessed as compound remaining after 30 mins by LC-MS/MS analysis; type: ADME, Microsome; conditions: read-out: Stability
[8] = Metabolic stability in rat liver microsomes assessed as compound remaining after 30 mins by LC-MS/MS analysis; type: ADME, Microsome; conditions: read-out: Stability
Mus musculus [9] = species: Mus musculus; assay: Antiandrogenic activity in castrated mouse assessed as reduction in wet weight gain of seminal vesicle; type: functional
Outline: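 Castrated mice, n = 4 or 5 per group; antiandrogenic activity read as change in seminal vesicle wet weight.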

hERG (KCNH2) = hERG (KCNH2) (Homo sapiens, UniProt Q12809); assay: Inhibition of human ERG at 10 uM by whole cell patch-clamp technique
Outline: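 hERG current recorded by whole-cell patch clamp; one experiment run in duplicate.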

LNCaP [10] = assay: Antitumor activity against human bicalutamide-resistant LNCAP cells xenografted in SCID mouse assessed as inhibition of tumor growth at 100 mg/kg, po qd for seven cycles of 5 days on, 2 days off; type: functional, organism-based; parameters: dose 100 mg/kg
Outline: (§1)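 LNCaP-BC2 cells (2 × 10^6) inoculated subcutaneously into castrated 6-week-old male SCID mice. Randomised at tumour size 90–400 mm3, n = 5 per group. Oral dosing once daily in 5% gum arabic at 10 mL/kg, seven cycles of 5 days on and 2 days off. Tumour size and plasma PSA measured after 17 days. PSA expressed as day 17 level relative to day 0 level.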

LNCaP [11] = assay: Antitumor activity against human bicalutamide-resistant LNCAP cells xenografted in SCID mouse assessed as inhibition of tumor growth at 10 mg/kg, po qd for seven cycles of 5 days on, 2 days off; type: functional, organism-based; parameters: dose 10 mg/kg
Outline: as §1

Mus musculus [12] = assay: Inhibition of prostate specific antigen production in human bicalutamide-resistant LNCAP cells xenografted SCID mouse at 100 mg/kg, po qd for seven cycles of 5 days on and 2 days off measured on day 17; type: functional, organism-based; parameters: dose 100 mg/kg
Outline: as §1

Mus musculus [13] = assay: Inhibition of prostate specific antigen production in human bicalutamide-resistant LNCAP cells xenografted SCID mouse at 10 mg/kg, po qd for seven cycles of 5 days on and 2 days off measured on day 17; type: functional, organism-based; parameters: dose 10 mg/kg
Outline: as §1

Canis familiaris = assay: Cardiotoxicity in anesthetized dog assessed as QT prolongation by electrocardiographic analysis; type: toxicity, organism-based, Canis lupus familiaris; conditions: in vivo

Chain of hERG (KCNH2) (Q12809 whole entry): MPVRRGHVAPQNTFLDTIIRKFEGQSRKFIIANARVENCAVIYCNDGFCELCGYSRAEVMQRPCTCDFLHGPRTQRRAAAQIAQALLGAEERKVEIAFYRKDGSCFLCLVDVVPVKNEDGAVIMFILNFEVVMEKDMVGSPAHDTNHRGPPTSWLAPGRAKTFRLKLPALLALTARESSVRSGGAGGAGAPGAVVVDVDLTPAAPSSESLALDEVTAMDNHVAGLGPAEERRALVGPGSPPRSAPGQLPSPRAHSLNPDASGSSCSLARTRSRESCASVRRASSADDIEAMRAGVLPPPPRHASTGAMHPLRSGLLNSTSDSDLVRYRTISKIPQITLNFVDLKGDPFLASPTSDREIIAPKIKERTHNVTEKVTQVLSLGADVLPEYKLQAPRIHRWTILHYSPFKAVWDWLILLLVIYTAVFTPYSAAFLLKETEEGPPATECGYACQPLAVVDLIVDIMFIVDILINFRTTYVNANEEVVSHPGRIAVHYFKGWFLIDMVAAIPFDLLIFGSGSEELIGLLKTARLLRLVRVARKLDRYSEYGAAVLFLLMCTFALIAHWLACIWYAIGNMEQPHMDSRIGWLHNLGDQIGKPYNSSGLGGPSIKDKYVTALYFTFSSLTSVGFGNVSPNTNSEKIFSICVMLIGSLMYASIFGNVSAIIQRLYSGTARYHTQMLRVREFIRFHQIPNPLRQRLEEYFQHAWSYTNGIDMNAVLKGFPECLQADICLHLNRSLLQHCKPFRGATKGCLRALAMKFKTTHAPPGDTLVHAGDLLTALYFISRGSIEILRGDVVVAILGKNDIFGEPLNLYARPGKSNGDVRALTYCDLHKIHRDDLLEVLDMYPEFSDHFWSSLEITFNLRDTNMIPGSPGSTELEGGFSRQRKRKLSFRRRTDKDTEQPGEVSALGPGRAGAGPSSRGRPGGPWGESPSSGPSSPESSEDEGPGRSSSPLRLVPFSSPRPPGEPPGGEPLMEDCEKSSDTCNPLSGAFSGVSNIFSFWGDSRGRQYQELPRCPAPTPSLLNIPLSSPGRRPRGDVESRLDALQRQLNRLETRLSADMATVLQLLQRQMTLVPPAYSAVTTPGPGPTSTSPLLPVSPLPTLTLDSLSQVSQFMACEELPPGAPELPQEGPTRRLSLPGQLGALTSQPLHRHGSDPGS

Compound	EC5 [1]	remaining at 0.25 h [2]	pIC50 (Androgen receptor)	Papp [3]	remaining at 0.5 h [4]	remaining at 0.5 h [5]	remaining at 0.5 h [6]	remaining at 0.5 h [7]	remaining at 0.5 h [8]	ED50 (Mus musculus [9]; Mus musculus, read-out: ED50)	inhibition at 10 µM (hERG (KCNH2))	inhibition (LNCaP [10])	inhibition (LNCaP [11])	ED50 (Mus musculus [9])	inhibition (Mus musculus [12])	inhibition (Mus musculus [13])	Activity (Canis familiaris)
CC1(C)C(=O)N(c2ccc(C#N)c(C(F)(F)F)c2)C(=S)N1c1ccccc1	3 µM	80%	6.70	0.69 ×10⁻⁶ cm/s	–	–	–	–	–	–	–	–	–	–	–	–	–
CC1(C)NC(=S)N(c2ccc(C#N)c(Cl)c2)C1=O	0.0002 µM	–	–	–	0.038%	< 0.001%	0.027%	0.022%	0.075%	–	–	–	–	–	–	–	–
CC1(C)C(=O)N(c2ccc(C#N)c(Cl)c2)C(=S)N1c1cccc(S(N)(=O)=O)n1	> 10 µM	100%	6.22	1.3 ×10⁻⁶ cm/s	–	–	–	–	–	6 mg/kg	26%	–	–	–	–	–	–
CC1(C)C(=O)N(c2ccc(C#N)c(Cl)c2)C(=S)N1CCCS(N)(=O)=O	> 10 µM	100%	–	25 ×10⁻⁶ cm/s	–	–	–	–	–	10 mg/kg	17%	–	–	–	–	–	–
CC(O)(CS(=O)(=O)c1ccc(F)cc1)C(=O)Nc1ccc(C#N)c(C(F)(F)F)c1 (configuration not stated) [BICALUTAMIDE]	–	99%	–	–	–	–	–	–	–	–	7.4%	inactive	inactive	3 mg/kg	inactive	inactive	–
CC1(C)C(=O)N(c2ccc(C#N)c(Cl)c2)C(=S)N1c1cncc(S(N)(=O)=O)c1	> 10 µM	95%	5.70	13 ×10⁻⁶ cm/s	–	–	–	–	–	–	52%	–	–	–	–	–	–
CC1(C)C(=O)N(c2ccc(C#N)c(C(F)(F)F)c2)C(=S)N1c1cccc(S(N)(=O)=O)c1	> 10 µM	100%	6.52	8.1 ×10⁻⁶ cm/s	–	–	–	–	–	63 mg/kg	41%	–	–	–	–	–	–
CC1(C)C(=O)N(c2ccc(C#N)c(Cl)c2)C(=S)N1c1cccc(S(N)(=O)=O)c1	> 10 µM	100%	–	1.6 ×10⁻⁶ cm/s	–	–	–	–	–	84 mg/kg	58%	–	–	–	–	–	–
CC1(C)C(=O)N(c2ccc(C#N)c(C(F)(F)F)c2)C(=S)N1c1cccc(S(N)(=O)=O)n1	> 10 µM	94%	6.15	14 ×10⁻⁶ cm/s	–	–	–	–	–	7 mg/kg	10%	Active	Active	–	Active	Active	Non-toxic
CC1(C)C(=O)N(c2ccc(C#N)c(C(F)(F)F)c2)C(=S)N1c1ccnc(S(N)(=O)=O)c1	> 10 µM	97%	6.00	12 ×10⁻⁶ cm/s	–	–	–	–	–	–	0%	–	–	–	–	–	–
CC1(C)NC(=S)N(c2ccc(C#N)c(C(F)(F)F)c2)C1=O	0.001 µM	–	–	–	< 0.001%	< 0.001%	< 0.001%	< 0.001%	< 0.001%	–	–	–	–	–	–	–	–
CC1(C)C(=O)N(c2ccc(C#N)c(C(F)(F)F)c2)C(=S)N1c1cncc(S(N)(=O)=O)c1	> 10 µM	95%	6.00	14 ×10⁻⁶ cm/s	–	–	–	–	–	6 mg/kg	33%	–	–	–	–	–	–
